Compound activity: PubChem BioAssay, The Scripps Research Institute Molecular Screening Center
mABHD4 FP: ABHD4 inhibitors, primary screen, biochemical, fluorescence polarization, mouse; (Lyso)-N-acylphosphatidylethanolamine lipase (Mus musculus), Q8VD66; purified mABHD4, FP-Rh probe fluorescence polarization; inhibition, % at 8.92 µM; hit rate 0.54% among 370,000; AID 720543, 2013;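 active = inhibition exceeding the mean over every tested compound plus 3 SD, cut at about 30% in these data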;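 also: 0% = plate median of compound wells and 100% = S159A mutant with DMSO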
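Assay system: wild-type mouse ABHD4 protein; compound: single nominal dose of 8.92 µM, 0.89% DMSO final; schedule: 45 min + 60 min at 25 °C; measured by: FP readout, ex 525 nm / em 598 nm; evaluation: % inhibition of FP-Rh probe binding versus controls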
HTRA1 inhibitor: HTRA1 serine protease inhibitors, primary screen, biochemical, fluorescence polarization, HTS; Q92743; recombinant HTRA1, FP-rhodamine activity-based probe; inhibition, % at 5.96 µM; hit rate 0.5% among 340,000; AID 504803, 2011; in the data active = inhibition above about 36%;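 also: 0% = enzyme with DMSO and 100% = wells lacking enzyme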
Target sequence (Q92743 whole entry, looked up): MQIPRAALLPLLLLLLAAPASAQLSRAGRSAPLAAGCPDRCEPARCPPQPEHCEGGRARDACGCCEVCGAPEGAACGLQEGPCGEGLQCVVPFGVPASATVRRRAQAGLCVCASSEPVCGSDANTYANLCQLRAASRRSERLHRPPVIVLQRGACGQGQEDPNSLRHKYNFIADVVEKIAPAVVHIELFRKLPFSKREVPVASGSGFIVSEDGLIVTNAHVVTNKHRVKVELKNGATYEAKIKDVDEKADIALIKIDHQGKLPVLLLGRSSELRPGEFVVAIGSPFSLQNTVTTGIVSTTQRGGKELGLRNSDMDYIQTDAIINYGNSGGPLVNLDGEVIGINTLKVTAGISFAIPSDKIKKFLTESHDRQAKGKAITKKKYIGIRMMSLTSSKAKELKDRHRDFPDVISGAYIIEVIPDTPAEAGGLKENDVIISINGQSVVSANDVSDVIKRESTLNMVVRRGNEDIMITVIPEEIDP
DDE Tn7 FP inh: inhibitors of Tn7 peptide binding to fibrin DD(E), primary screen, biochemical, fluorescence polarization, human fibrin, Tn7 probe. hit rate 0.13% among 370,000. inhibition, % at 8.3 µM. Fibrinogen beta chain (Homo sapiens), P02675. FP displacement of FITC-Tn7 peptide from fibrin DD(E); 0% = median of compound wells per plate;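 active = inhibition above the mean of compounds falling within the control limits plus 3 SD of them, cut at about 14% in these data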;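 also: 0% = plate median of compound wells and 100% = 10 µM Aha-Tn7 peptide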
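Test system – human fibrin DD(E) · Times – 10 min preincubation, 3 h with tracer, room temperature · Detection – fluorescence polarization of the labelled Tn7 tracer · Measure – percent inhibition normalized to high-control wells · Benchmarks – high control wells with 10 µM unlabelled Aha-Tn7 peptide (full inhibition) · Repeats – singlicate testing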
SIAE inh: human SIAE inhibitors, primary screen, biochemical, fluorescence polarization, FP-Rh probe, 1536-well HTS; Sialate O-acetylesterase (Homo sapiens), Q9HAT2; SIAE FP-Rh probe binding; inhibition, % at 9.66 µM; hit rate 0.69% among 370,000; AID 1053197, 2014;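 active = inhibition above a cutoff: mean of compounds within the control limits plus 3 SD of those, cut at about 17% in these data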;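 also: 0% = plate median of compound wells and 100% = probe without SIAE protein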
Tn6 DDE FP: inhibitors of Tn6 peptide binding to fibrin DD(E), primary screen, biochemical, fluorescence polarization, human fibrin, Tn6 probe; hit rate 0.21% among 370,000; Fibrinogen beta chain (Homo sapiens), P02675; Fibrin DD(E) TRITC-Tn6 fluorescence polarization displacement; inhibition, % at 8.3 µM;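 active = inhibition above a per-campaign cutoff: mean of compounds within control limits plus 3 SD, cut at about 15% in these data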;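 also: 0% = median of all compound wells on the plate and 100% = blocking peptide control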
TCR CD3 inh: inhibitors of human TCR-CD3 interaction, primary screen, biochemical, fluorescence, TAMRA-labeled TCR probe | inhibition, % at 9.4 µM | hit rate 0.37% among 360,000 | T-cell receptor (TCR); in the data active = inhibition above about 19%;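 also: recombinant mutant TCR 2C K166C tagged with TAMRA read by polarization; 0% = receptor in buffer alone and 100% = receptor with positive control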
ABHD4 confirm: ABHD4 inhibitors, retest, confirmation, biochemical, fluorescence polarization, mouse; shares compounds with mABHD4 FP; purified mABHD4, FP-Rh probe fluorescence polarization; inhibition, % at 8.92 µM; hit rate 55% among 1,800; AID 720658, 2013;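 active = mean inhibition across replicates above the hit cutoff set in the primary screen, cut at about 30% in these data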;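 also: 0% = wild-type ABHD4 with DMSO and 100% = catalytically dead S159A mutant with DMSO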
Starred values were filed as active, the others as inactive; . = not tested or not shown. Shown are actives, neighbours in structure and some others; about 1.8% of the full set was active somewhere.

SMILES	mABHD4 FP	HTRA1 inhibitor	DDE Tn7 FP inh	SIAE inh	Tn6 DDE FP	TCR CD3 inh	ABHD4 confirm
CC(C)n1cnc2c(NCc3ccccc3)cc(Cc3ccc(F)cc3)cc21	30.7*	10.6	-1.3	7.1	-1.1	3.9	21.3
CCOC(=O)C1=C(C)NC2=C(C(=O)c3ccccc32)C1c1ccc(O)cc1 (stereo not drawn)	42.5*	22.3	-1.7	5.2	-3.4	-8.2	49.1*
OCCCNc1ncnc2c1ncn2[C@H]1CN(Cc2ccc3c(c2)OCO3)C[C@@H](CO)O1	-9.9	.	4.7	0.4	-1.6	0.2	.
CC(C)(C)c1ccc(/C=C2\Oc3cc(OC(=O)N4CCOCC4)ccc3C2=O)cc1	67.3*	-2.4	-2.0	-3.5	-3.8	1.1	57.1*
Cc1ccc(-c2csc(NS(=O)(=O)c3cccc(F)c3)n2)o1	30.2*	14.5	-2.1	-11.6	-6.7	5.6	25.9
CC(=O)OCC(=O)N1CCN(C(=O)C(=O)c2cccc(C(F)(F)F)c2)CC1	0.1	.	4.6	2.9	3.9	3.4	.
CCCCOc1ccc(CSC(=N)N)cc1Cl	37.9*	-1.7	7.4	-3.4	-1.6	-8.0	22.2
O=C(NCCc1ccccc1)OCc1cn(-c2cccc(Cl)c2)nn1	-0.7	.	-1.6	7.9	2.2	.	.
COc1nccnc1NS(=O)(=O)c1ccc(NC(=S)NC(=O)/C=C/c2ccc(F)cc2)cc1	-13.4	-17.3	-2.1	-20.2	-3.2	6.7	.
COc1cc(-c2csc(N3CCOCC3)n2)cc(OC)c1OC	6.5	6.1	-7.3	1.3	0.8	5.1	.
Cc1cccc(-c2cccc3c4c([nH]c23)[C@@H]2C[C@H]3[C@@H](CN2CC4)[C@H](C)ON3C)c1	2.2	.	-6.4	5.4	-1.5	.	.
Cc1ccc(S(=O)(=O)NNC(=O)c2c(O)c3ccccc3[nH]c2=O)cc1	-4.5	-0.5	0.6	4.0	-3.0	15.6	.
C[C@@H]1ON(C)[C@H]2C[C@H]3c4[nH]c5cccc(-c6ccccc6F)c5c4CCN3C(=O)[C@@H]12	4.6	.	3.2	-3.0	3.4	2.8	.
CC(=O)Nc1ccc(NC(=O)c2ccc(N(C)S(=O)(=O)c3ccc(C)cc3)cc2)cc1	-5.7	0.1	-2.7	-3.7	3.1	-1.3	.
COc1ccc(-c2c(Cc3ccccc3)nc(NC(=O)c3ccccc3)n2C)cc1	3.9	.	3.0	1.9	1.3	.	.
CCOC(=O)/C=C/C(=O)OCc1csc(CC(=O)Nc2ccccc2C)n1	29.9*	-7.0	1.2	-1.7	11.0	3.2	39.9*
c1cc2c(cc1C1CCCCC1)c1c3n2CCCNC3CCC1 (stereo not drawn)	35.5*	26.3	-2.0	9.6	-4.6	4.0	57.2*
COc1ccc2c3c([nH]c2c1)C1=NCC[C@]12c1ccccc1N=CN2CC3	6.7	.	4.8	6.5	2.0	.	.
CCN(CC)C(=O)CSc1nnc(-c2ccccn2)n1C	-1.1	.	1.4	0.5	5.5	.	.
COC(=O)CCCC1=CC2=CC(=O)C(C)(OC(=O)c3cccs3)C(=O)C2=CN1Cc1ccco1 (stereo not drawn)	31.5*	15.8	-4.7	13.1	0.7	5.5	14.0
CCCCNC(=O)C[C@H]1C[C@@]2(C(=O)OC)C(=C[C@H](C(C)C)O[C@@H]2C2CC2)N(Cc2ccc(Cl)cc2Cl)C1=O	6.0	.	2.6	9.9	0.8	.	.
COc1ccc(S(=O)(=O)N2CCC(NC(=O)c3ccccc3)CC2)cc1	39.3*	3.3	-1.1	6.8	2.1	-5.9	-6.7
CCn1c(C)nc2cc(C(=O)NNC(=S)Nc3ccc(C)cc3)ccc21	-2.2	-3.9	1.1	0.4	-5.1	-7.9	.
Cc1ccc(C(=O)N2CCN(C3c4cccc5cccc(c45)C3NS(=O)(=O)c3ccccc3)CC2)cc1 (stereo not drawn)	-7.8	-53.3	-3.5	-7.0	0.6	-4.2	.
O=C(CN1CCN(c2ccc(O)cc2)CC1)Nc1ccccc1C(=O)NCCc1ccccc1	32.3*	26.6	-5.9	10.3	-10.1	-5.7	20.9
SMILES	mABHD4 FP	HTRA1 inhibitor	DDE Tn7 FP inh	SIAE inh	Tn6 DDE FP	TCR CD3 inh	ABHD4 confirm
O=C(O[C@H]1CC[C@@]23CCCN2C(=O)CCC[C@H]3C1)N1CCCC1	-0.1	.	4.6	-11.3	2.8	.	.
CCCC1=Nc2cc(C(=O)N3CCCC3)ccc2Sc2ccc(C)cc21	31.9*	-37.3	1.8	-5.1	0.8	0.5	27.4
CCCCCOc1ccc(Br)cc1CSC(=N)N	40.1*	-16.5	-1.2	-0.1	2.1	3.4	48.9*
CC1=CC2(O)OCCN(CCO)C2=CC1=O (stereo not drawn)	30.2*	11.0	-1.1	-0.1	-0.6	9.9	6.3
Clc1cccc(-c2ccc(-c3nc4ccccn4c3NCc3ccccc3)cc2)c1	37.2*	-12.9	1.7	10.0	3.6	0.5	33.3*
COCc1cc(N2CCN(C(=O)OC(C)(C)C)C[C@@H]2C)ccc1N1CC[C@@H](O)C1	31.9*	.	-6.2	14.7	4.1	11.8	25.3
CC1=Nc2nc(N3CCCCC3)c(C#N)c3c4c(nc(c23)N1)N(c1ccc(C(C)C)cc1)C(=O)C4	43.9*	2.4	2.3	5.8	-1.1	5.2	42.1*
COC(=O)C1=C(C)N(Cc2ccccc2C(F)(F)F)C(=NCc2ccc(C(F)(F)F)cc2)NC1c1ccc(C(F)(F)F)cc1 (stereo not drawn)	5.8	.	6.9	7.0	6.0	-7.8	.
COc1ccccc1N1CCN(S(=O)(=O)c2ccc3c(c2)n(C)c(=O)c(=O)n3C)CC1	6.9	.	-3.8	-0.1	2.9	.	.
Nc1[nH]n(-c2ccccc2)c(=O)c1N=Nc1ccc2c(c1)OCCO2	30.4*	28.4	-4.2	8.6	-2.9	5.9	28.5
O=C(OC12CCCN(C1)/C(=C/c1cccc(Cl)c1)C2)c1ccno1 (stereo not drawn)	-0.2	.	-3.5	0.8	-2.1	.	.
Cc1nc(CNS(=O)(=O)c2cccc(F)c2)cs1	0.9	-0.4	-5.2	-1.2	-5.0	-2.6	.
C[C@@H]1ON(C)[C@H]2C[C@H]3c4[nH]c5c(-c6ccc(C(F)(F)F)cc6)cccc5c4CCN3C(=O)[C@@H]12	29.6*	.	2.1	-6.7	3.1	0.6	29.0
O=S(=O)(c1ccc(NC(=S)N/N=C/c2cccc(Oc3ccccc3)c2)cc1)N1CCOCC1	1.9	-13.2	-5.2	-1.7	-4.0	-1.7	.
O=C(CSc1nnc(-c2cccnc2)n1-c1ccccc1)Nc1ccc2c(c1)OCCO2	6.6	.	-6.3	-5.7	-7.1	.	.
O=S(=O)(c1ccc(NC(=S)N/N=C/c2ccc(O)c(O)c2)cc1)N1CCOCC1	31.2*	35.2	4.8	-4.2	-0.6	8.0	20.8
O=C(NCCc1c[nH]c2ccccc12)OCc1cn(-c2cccc(C(F)(F)F)c2)nn1	-7.2	.	-0.3	-1.7	-4.4	.	.
CCCCCNC(=O)C(c1ccncc1)n1c(=O)c(-c2ccco2)nc2ccccc21 (stereo not drawn)	32.1*	.	-2.8	7.5	5.4	-2.0	12.2
